# Results published in ChEMBL document CHEMBL1139692, “Optimization of pyrimidinyl- and triazinyl-amines as non-nucleoside inhibitors of HIV-1 reverse transcriptase” (Bioorg Med Chem Lett, 2006).
# Assays:
# [1] = Cytotoxicity against MT2 cells; assay type: cell-based; conditions: human
# In short: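 Growth of MT-2 cells was measured by MTT colorimetric read-out, run at the same time as the anti-HIV-1 IIIB protection assay.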
# [2] = system: Human immunodeficiency virus 1; test: Antiviral activity against HIV1 3B in MT2 cells; assay type: functional, organism-based; conditions: Human immunodeficiency virus 1, 3B
# In short: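 HIV-1 IIIB infection of human MT-2 T-cells. Protection was read by MTT colorimetric assay. Curves used triplicate samples at each concentration.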
# [3] = Ratio of CC50 for MT cells/EC50 for HIV1; assay type: functional
EC50 [2] [nM],Structure (SMILES),CC50 [1] [µM],Ratio CC50/EC50 [3]
75,CC(C)=CCOc1cc(Nc2nccc(N)n2)ccc1Cl,0.5,
,COCc1ccnc(Nc2ccc(Cl)c(OCC=C(C)C)c2)n1,> 25,
17,CC(C)=CCOc1cc(Nc2ncccn2)ccc1C#N,0.036,
250,COc1cc(OC)nc(Nc2ccc(Cl)c(OCC=C(C)C)c2)n1,28,
200,CC(C)=CCOc1cc(Nc2ncccn2)ccc1Cl,2.5,
39,CC(C)=CCOc1cc(Nc2nccc(C)n2)ccc1Cl,0.15,
16,CCc1ccnc(Nc2ccc(Cl)c(OCC=C(C)C)c2)n1,0.33,
10000,COc1ccnc(Nc2ccc(Cl)c(Oc3ccc(C)cc3)c2)n1,> 100,
160,COc1cc(OC)nc(Nc2ccc(C#N)c(OCC=C(C)C)c2)n1,0.81,
13000,Clc1ccc(Nc2ncccn2)cc1Oc1ccccc1,30,
89,C/C=C/COc1cc(Nc2nccc(OC)n2)ccc1Cl,17,
320,COc1ccnc(Nc2ccc(Cl)c(Sc3ccccc3)c2)n1,21,
31,COc1ncnc(Nc2ccc(Cl)c(OCC=C(C)C)c2)n1,18,
,CC(C)=CCOc1cc(Nc2ncnc(Cl)n2)ccc1Cl,45,
41,CCOc1ccnc(Nc2ccc(Cl)c(OCC=C(C)C)c2)n1,19,
2300,C/C=C/COc1cc(Nc2ncccn2)ccc1Cl,31,
12000,CC(C)=CCOc1cc(Nc2nc(C)nc(Cl)n2)ccc1Cl,40,
100,COc1nc(C)nc(Nc2ccc(Cl)c(OCC=C(C)C)c2)n1,12,
22,COc1nc(Nc2ccc(C#N)c(OCC=C(C)C)c2)nc(OC)n1,> 100,>1000
5,CSc1ncnc(Nc2ccc(C#N)c(OCC=C(C)C)c2)n1,8.4,>1000

EC50 [2] [nM],Structure (SMILES),CC50 [1] [µM],Ratio CC50/EC50 [3]
2500,COc1ccnc(Nc2ccc(Cl)c(Oc3ccccc3)c2)n1,38,
,COc1ccnc(Nc2ccc(Cl)c(Oc3ccccc3C)c2)n1,13,
6,CNc1ccnc(Nc2ccc(Cl)c(OCC=C(C)C)c2)n1,0.69,
540,COc1ccnc(Nc2ccc(Cl)c(Oc3cccc(C)c3)c2)n1,18,
,CC(C)=CCOc1cc(Nc2nccc(CO)n2)ccc1Cl,0.22,
10,COc1ccnc(Nc2ccc(Cl)c(OCC=C(C)C)c2)n1,9,
290,COc1nc(Nc2ccc(Cl)c(OCC=C(C)C)c2)nc(OC)n1,20,
9,COc1nc(N)nc(Nc2ccc(C#N)c(OCC=C(C)C)c2)n1,0.11,
15,CC(C)=CCOc1cc(Nc2ncnc(N)n2)ccc1C#N,0.2,
31,CNc1ncnc(Nc2ccc(Cl)c(OCC=C(C)C)c2)n1,3.1,
18,CSc1ccnc(Nc2ccc(Cl)c(OCC=C(C)C)c2)n1,2.8,
3000,COc1cc(N)nc(Nc2ccc(Cl)c(OCC=C(C)C)c2)n1,19,
2,COc1ccnc(Nc2ccc(C#N)c(OCC=C(C)C)c2)n1,,
390,CC(C)=CCOc1cc(Nc2ncnc(N)n2)ccc1Cl,48,
5,CNc1ccnc(Nc2ccc(C#N)c(OCC=C(C)C)c2)n1,0.022,
,COc1nc(Cl)nc(Nc2ccc(Cl)c(OCC=C(C)C)c2)n1,26,
310,CC(C)=CCOc1cc(Nc2ncnc(Cl)n2)ccc1C#N,> 100,
,O=C1Nc2ccc(Cl)cc2[C@@](C#CC2CC2)(C(F)(F)F)O1 [EFAVIRENZ],> 0.1,
,Cc1cc(C#N)cc(C)c1Oc1nc(Nc2ccc(C#N)cc2)nc(N)c1Br [ETRAVIRINE],> 1,
,Cc1ccnc2c1NC(=O)c1cccnc1N2C1CC1 [NEVIRAPINE],> 10,
